According to the RNAGym collection of RNA variant scans (doi:10.1038/s41586-018-0170-7):

B1: tRNA (parent)
chain: GUUCCGUUGGCGUAAUGGUAACGCGUCUCCCUCCUAAGGAGAAGACUGCGGGUUCGAGUCCCGUACGGAACG

Variants of: B1
Assay: yeast fitness, log relative to wild type (ln ratio); higher = fitter; tRNA-Arg(CCU), competitive growth, 37 C, 1 M NaCl
In short: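 Fitness is the natural log of each genotype's generations divided by the wild type's. Generations were derived as OD-scaled log2 output/input frequency from 125 bp paired-end Illumina counts, weighting replicates by inverse variance. Pools of the tRNA-Arg(CCU) variant library, on a HIS3 centromeric plasmid in BY4742 lacking the chromosomal gene, grew ~6.5 generations (~26.5 h) in SC-HIS 1M NaCl at 37 °C after 4 generations in SC-HIS at 30 °C.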

Variant	yeast fitness (ln)
G6A A43C C46U A70G C71U	-0.207
G6A C27U	-0.0758
U2G G6U C27U C66U A70G C71U	-0.312
U2G G6U A69G A70G	-0.171
U2G G6U A69G A70U	-0.151
G6A A43C C46U A70U C71U	-0.151
U2G G6U C66A A69G A70G	-0.25
U2G G6U C66A A69G A70U	-0.000141
U2G G6U C27U A69G A70U C71U	-0.515
G6A C27U A43C A69G A70G C71U	-0.371
U2G G6U C27U C46U A69G A70G C71U	-0.268
U2G G6U A69G A70U C71U	-0.26
U2G G6U C27U A43C A69G C71U	-0.439
U2G G6U A43C C66A	-0.122
U2G G6U C46U	-0.0208
U2G G6U A70G C71U	-0.173
G6A A43C C66U A70U C71U	-0.384
U2G G6U C27U A43C C46U A69G A70U C71U	-0.418
U2G G6U C27U C46U C66A A70G	-0.376
U2G G6U C27U C46U C66A A70U	-0.0141
U2G G6U C27U A43C C46U A69G C71U	-0.336

Variant	yeast fitness (ln)
U2G G6U C27U A43C C66U C71U	-0.381
G6A A43C C46U A70G	-0.0876
G6A A43C C46U A70U	-0.117
U2G G6U C27U C66A A70G	-0.243
U2G G6U C27U C66A A70U	-0.0251
U2G G6U A43C C66U A69G C71U	-0.408
G6A A43C C46U C66A A70G	-0.144
G6A A43C C46U C66A A70U	-0.119
G6A A43C C46U C66A A70G C71U	-0.286
U2G G6U C27U A43C C66U A70U C71U	-0.441
U2G G6U C66A A69G C71U	-0.101
U2G G6U C27U C46U A70G	-0.156
U2G G6U C27U C46U A70U	-0.176
U2G G6U C27U C46U C66A C71U	-0.147
U2G G6U C46U C66U A70U C71U	-0.643
G6A A43C C46U C66U A69G C71U	-0.558
U2G G6U C27U A69G A70G	-0.246
U2G G6U C27U A69G A70U	-0.227
G6A A43C C66U A70U	-0.204
G6A A43C C66U A70G	-0.128
U2G G6U C27U A69G A70G C71U	-0.363

Variant	yeast fitness (ln)
G6A A43C C66A A69G A70G C71U	-0.261
U2G G6U A43C C46U C71U	-0.198
U2G G6U C27U C46U A69G	-0.255
G6A A43C C46U C66U	-0.00855
G6A A43C C46U C66A	-0.0495
U2G G6U C46U C66U A70G	-0.137
U2G G6U C46U C66U A70U	-0.0168
U2G G6U A43C C66A A70U C71U	-0.43
U2G G6U C46U C66A A70G C71U	-0.26
U2G G6U C27U C66U A69G A70G	-0.375
U2G G6U C27U C66U A69G A70U	-0.276
U2G G6U C46U C66A A69G A70U C71U	-0.646
U2G G6U C27U C46U C66U A69G A70G C71U	-0.356
G6A A43C C46U C66U A70G	-0.0403
G6A A43C C46U C66U A70U	-0.183
U2G G6U C27U C46U A70G C71U	-0.262
G6A A43C C46U C66U A70G C71U	-0.144
U2G G6U C27U A43C C46U C66A	-0.0517
U2G G6U C27U A43C C46U C66U	-0.262
U2G G6U C27U C46U A69G C71U	-0.205
G6A A43C C46U A69G A70U C71U	-0.493

Variant	yeast fitness (ln)
G6A A43C C46U C66A A69G A70G C71U	-0.207
U2G G6U C27U A43C C66A C71U	-0.39
U2G G6U A43C C66U A70U C71U	-0.464
U2G G6U C27U A43C C46U C66A A70G C71U	-0.197
U2G G6U A43C C46U C66U C71U	-0.309
G6A A43C C46U A69G A70G C71U	-0.241
U2G G6U A43C C46U C66U A69G A70U C71U	-0.4
U2G G6U C27U	-0.0917
G6A A43C C66U	-0.0381
U2G G6U C27U A43C C46U C66U A70G C71U	-0.315
G6A A69G	-0.0982
U2G G6U C27U A43C C46U C66U A69G A70G C71U	-0.369
U2G G6U C66U A70U C71U	-0.303
U2G G6U A43C C66U A69G A70G C71U	-0.411
U2G G6U C27U C46U C66U A69G C71U	-0.527
U2G G6U C46U C66A C71U	-0.0521
U2G G6U C27U C66U	-0.233
U2G G6U C27U C66A	-0.0883
U2G G6U A43C C66U A69G A70U C71U	-0.468
G6A A43C C71U	-0.144
U2G G6U C27U A43C A70U	-0.207
